# A selection: hits, their analogues and other compounds. The true share with any hit is near 0.64%.
# PMI activator = activators of human PMI, primary screen, biochemical, fluorescence intensity, near-Km mannose 6-phosphate; activation factor at 20 µM; 190,000 compounds, 0.005% hits; purified human PMI, coupled resazurin fluorescence, 20 min; active compounds read high; 1 = vehicle control, 0 substrate-free wells; AID 1214, 2008; Mannose-6-phosphate isomerase (Homo sapiens), P34949;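 active = activation factor of 2 or more at 20 µM, relative to plate controls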
# TNAP act hi DEA = TNAP activators at high phosphate acceptor level, primary screen, biochemical, luminescence, uHTS | activation factor at 20 µM | 200,000 tested, under 10 active | purified TNAP, CDP-star luminescence, 1 M DEA, 30 min; active compounds read high; 0 = EDTA background, 1 = DMSO-only activity | Alkaline phosphatase, tissue-nonspecific isozyme (Homo sapiens), P05186;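 active = activation factor at least 2 at 20 µM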
# Target sequence (P05186 whole entry, looked up): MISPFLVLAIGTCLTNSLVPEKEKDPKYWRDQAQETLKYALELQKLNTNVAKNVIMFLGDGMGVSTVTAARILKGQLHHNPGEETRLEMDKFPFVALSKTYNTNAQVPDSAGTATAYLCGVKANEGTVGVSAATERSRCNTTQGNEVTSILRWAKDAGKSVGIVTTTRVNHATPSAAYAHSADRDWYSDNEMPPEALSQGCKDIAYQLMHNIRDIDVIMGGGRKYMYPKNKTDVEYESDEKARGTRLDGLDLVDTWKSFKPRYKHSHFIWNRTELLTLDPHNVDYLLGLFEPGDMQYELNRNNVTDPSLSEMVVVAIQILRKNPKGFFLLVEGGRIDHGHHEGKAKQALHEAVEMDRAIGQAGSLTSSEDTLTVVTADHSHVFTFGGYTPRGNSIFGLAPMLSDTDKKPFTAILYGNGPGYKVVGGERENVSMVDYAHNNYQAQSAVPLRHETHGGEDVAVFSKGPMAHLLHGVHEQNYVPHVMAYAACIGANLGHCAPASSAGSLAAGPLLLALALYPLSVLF
#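 Test system – human TNAP · Doses – 20 µM single point · Incubation – 30 min, room temperature · Signal – luminescent substrate turnover signal · Read-out basis – activation factor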
# TNAP inh hiacc = human TNAP enzyme inhibitors, primary screen, biochemical, luminescent, high phosphate acceptor level, uHTS. Alkaline phosphatase, tissue-nonspecific isozyme (Homo sapiens), P05186. purified TNAP, CDP-star luminescence, 1 M DEA. inhibition, % at 20 µM. 200,000 compounds, 0.03% hits;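 active = over 50% inhibition of tissue-nonspecific alkaline phosphatase at 20 µM in the single-dose screen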
# TNAP inh no acc = human TNAP enzyme inhibitors, primary screen, biochemical, luminescent, no phosphate acceptor, uHTS | Alkaline phosphatase, tissue-nonspecific isozyme (Homo sapiens), P05186 | purified TNAP, CDP-star luminescence, 30 min | inhibition, % at 20 µM | 200,000 compounds, 0.26% hits | AID 1012, 2008;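 active = tissue-nonspecific alkaline phosphatase inhibition above about 50% at 20 µM in the single-dose screen, limit read from the data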
# PMI act hi M6P = human PMI activators, high substrate, primary screen, biochemical, fluorescence intensity, near-saturating mannose 6-phosphate. Mannose-6-phosphate isomerase (Homo sapiens), P34949. coupled PMI enzyme assay, resazurin fluorescence, 20 min; active compounds read high; 1 = untreated enzyme, 0 = substrate-free blank. activation factor at 20 µM. 190,000 compounds, 0.34% hits. AID 1216, 2008;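 active = activation factor of 2 or more at 20 µM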
#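 Test system – human PMI in coupled enzyme assay · Timing – 20 min incubation at room temperature · Detection – Diaphorase-driven resazurin-to-resorufin fluorescence, excitation 544, emission 590 nm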
# Hits are given with their value; 0 = inactive.
SMILES,PMI activator,TNAP act hi DEA,TNAP inh hiacc,TNAP inh no acc,PMI act hi M6P
N#Cc1cc2c([nH]c1=S)CCCC2,0,0,0,0,2
CN(C)c1ncc(/C=C2/C(=O)NC(=S)N(C3CCCCC3)C2=O)cn1,0,0,0,0,2
Cc1cc(C(=O)CN2CCCC2)c(C)n1-c1ccc(Cl)cc1,0,0,0,0,0
Cc1ccccc1N/C(=C(/C(Cl)=C(Cl)Cl)[N+](=O)[O-])n1nnc2ccccc21,0,0,0,0,2.2
CCNc1ccc(S(=O)(=O)N(C)C)cc1NCC(=O)Nc1ccc(F)c(Cl)c1,0,0,0,0,0
COc1ccc(Cl)cc1NC(=O)CN1CCC(n2nnc3cc(C)ccc32)CC1,0,2.7,0,0,0
COc1ccc(C2=NN(C(N)=S)C(c3ccco3)C2)cc1 (configuration not stated),0,0,0,0,0
CC(C)CCN(C(=S)NC(=O)C1CCCCC1)c1c(N)n(Cc2ccccc2)c(=O)[nH]c1=O,0,0,0,0,0
CCOc1ccc(S(=O)(=O)Nc2ccc(O)c(Sc3ncn[nH]3)c2)cc1,0,0,0,77,0
CCOC(=O)c1nc2cc3n(c(CC(C)C)c-2c1C)CC(C)=C3C,0,0,0,0,2.4
CCc1ccccc1N/N=C(/C)c1c(O)cc(C)oc1=O,0,0,0,0,2.7
CC(C)CN1C(=O)c2ccccc2C1(O)Cc1ccccc1 (configuration not stated),0,0,0,0,2
CSc1ccc(/C=N/Nc2ccc(Cl)c(C(=O)O)c2)cc1,0,0,0,0,2.4
C/C(N)=C(/C#N)C(=O)CSc1n[nH]c(-c2cccs2)n1,0,0,0,62.4,0
O=C1CCC/C(=N/Nc2ccc(Cl)cc2)C1,0,0,0,0,0
CC(C)C(NS(=O)(=O)c1ccc2c(c1)OCCCO2)C(=O)O (configuration not stated),0,0,0,0,0
CCOc1ccccc1NC(=O)c1c(NC(=O)CCC(=O)O)sc2c1CCCCC2,0,0,0,0,2.1
COc1cc(/C=N/Nc2ccc(Cl)c(C(=O)O)c2)ccc1OC(=O)c1ccco1,0,0,0,0,0
O=C(COC(=O)c1c2c(nc3ccccc13)/C(=C/c1ccco1)CC2)NC1CCCC1,0,0,0,0,0
COc1cccc(-c2nn(-c3ccccc3)cc2CN2CCCO2)c1,0,0,0,0,0
N#Cc1cc2c([nH]c1=S)CCCCCC2,0,0,0,0,2.1
O=C(NC1CC1)c1cc2c(F)cccc2s1,0,0,0,0,0
O=C(/C=C/c1ccccc1)CC(=O)c1ccccc1O,0,0,0,0,0
Cn1cccc1-c1cc(C(=O)O)[nH]n1,0,0,0,70,0
CN=c1scc(C)n1/N=C/c1ccc(O)cc1,0,0,0,0,0
SMILES,PMI activator,TNAP act hi DEA,TNAP inh hiacc,TNAP inh no acc,PMI act hi M6P
CC1CCCCC1NC(=O)COC(=O)c1c2c(nc3ccccc13)/C(=C/c1ccco1)CC2 (configuration not stated),0,0,0,0,2
O=C1Nc2ccccc2N2CCCC12 (configuration not stated),0,0,0,0,0
Nc1c(Cl)ncnc1N/N=C/c1ccc2ccccc2n1,0,0,54,0,0
O=S(=O)(c1ccc(Cl)cc1)N1CCN(C(=S)Nc2ccc(F)c(Cl)c2)CC1,0,0,0,0,0
COc1ccc(-c2[nH]ncc2CN2CCC(OCc3cccnc3)CC2)c(F)c1,0,0,0,74,0
CCOC(=O)c1cc2c(=O)n3ccccc3nc2n(CCCOC)c1=NC(=O)c1cccnc1,0,0,0,0,2
COc1ccc(-c2[nH]ncc2CN(CCO)Cc2cccs2)c(F)c1,0,0,0,69.4,0
COc1ccc(OC)c(S(=O)(=O)Nc2cccnc2)c1,0,0,74.8,86.4,0
Cc1[nH]nc2c1C(C1CC=CCC1)C(C#N)=C(N)O2 (configuration not stated),0,0,0,72,0
CS(=O)(=O)n1nc(-c2ccc(Cl)cc2)nc1SCc1ccccc1,0,0,0,67.7,0
CCOC(=O)c1cc2c(=O)n3ccccc3nc2n(C(C)C)c1=NC(=O)c1ccncc1,0,0,0,0,2.2
C/C(=N\NC(=O)c1ccccc1O)c1c(O)cc(C)oc1=O,0,0,0,0,0
COCCCNC(=S)NCCCNc1nc2cc3c(cc2cc1C#N)OCO3,0,0,0,0,2.1
O=Cc1c(Cl)[nH]c(=O)n1-c1ccccc1,0,0,0,0,0
Cc1nn(-c2ccccc2)c(C)c1/C=N/NC(=O)c1cc(-c2ccccc2)n[nH]1,0,0,0,98,0
Cc1cc(C2=NNC(=Nc3ccccc3)SC2)c(C)n1C,0,0,0,0,2
CCOc1ccc(/C=N/NC(=O)c2cc(-c3cccn3C)n[nH]2)cc1,0,0,0,79,0
CC(C(=O)Nc1ccccc1)N(c1cccc(Cl)c1)S(C)(=O)=O (configuration not stated),0,0,0,0,0
CC(=O)Nc1ccc(C(=O)Cn2c3[n+](c4c(F)c(F)ccc42)CCCCC3)cc1,0,0,0,0,0
C/C(=N/N=C1/NC(=O)CC(C(=O)Nc2ccccc2)S1)c1cccs1 (configuration not stated),0,0,0,0,0
COc1ccc(CNc2nc3ccccc3n2C)c(OC)c1,0,0,0,0,0
CNc1c(C(=O)O)ccc2c1C(=O)c1ccccc1C2=O,0,0,0,0,0
CC1(C)Cc2[nH]c(=S)c(C#N)cc2CO1,0,0,0,0,0
ON1C(c2ccc(Cl)cc2Cl)N(O)[C@H]2CCCC[C@H]21 (some centres not stated),0,0,0,0,0
Fc1ccccc1/C=C1\CCCC2=C1NC(=S)NC2c1ccccc1F (configuration not stated),0,0,0,0,2.2
CCC(=O)n1nc(-c2cccnc2)nc1NCc1cccs1,0,0,0,69,0
CC(C)C(O)(C#CCN1CCCCCC1)c1ccccc1 (configuration not stated),0,0,0,0,0
CCOCCCNC(=S)NCCCNc1nc2c(C)c(C)ccc2cc1C#N,0,0,0,0,2.1
COc1ccc(-c2[nH]ncc2C=O)cc1,0,0,0,69.9,0
CCOC(=O)c1sc2nc3c(cc2c1N)COC(C)(CC)C3 (configuration not stated),0,0,0,0,0

# High-throughput results (PubChem BioAssay)
